In ChEMBL document CHEMBL1127597, “Oxadiazoles as ester bioisosteric replacements in compounds related to disoxaril. Antirhinovirus activity” (1994):
Values after ≈ are worked out from the molar mass of the structure shown. Active and inactive are the calls of the source. The calls are words filed in the database; no cut-off is given here.

Key:
Human rhinovirus sp. [1] = assay: In vitro concentration required to inhibit 80 percent of human rhinovirus 54 serotypes was determined by TCID50 assay; type: functional
Human rhinovirus sp. [2] = assay: In vitro concentration required to inhibit 80 percent of human rhinovirus 15 serotypes was determined by TCID50 assay; type: functional
Method in brief: (§1)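 HeLa monolayers were infected with a virus dilution giving 80-100% CPE in 3 days without drug. Compound was serially diluted in 10 2-fold steps onto the infected cells and incubated 3 days at 33 °C in 2.5% CO2. Cells were fixed with 5% glutaraldehyde and stained with 0.25% crystal violet.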

Human rhinovirus sp. [3] = assay: In vitro concentration required to inhibit 80 percent of human rhinovirus 15 serotypes was determined by TCID50 assay;c inactive against majority of serotypes; type: functional, organism-based; method in brief: as §1
Human rhinovirus sp. [4] = assay: In vitro concentration required to inhibit 80 percent of human rhinovirus 15 serotypes was determined by TCID50 assay;c= inactive against majority of serotypes; type: functional, organism-based; method in brief: as §1

Structure (SMILES) | MIC80 (Human rhinovirus sp. [2]) [µM] | further results
COCc1cc(CCCOc2c(Cl)cc(-c3noc(C)n3)cc2Cl)on1 | 0.18 (≈ 0.0717 µg/mL) | MIC80 (Human rhinovirus sp. [1]): 0.19 µM (≈ 0.0757 µg/mL)
Cc1cc(CCCOc2c(Cl)cc(-c3noc(C)n3)cc2Cl)on1 | 0.19 (≈ 0.07 µg/mL) | MIC80 (Human rhinovirus sp. [1]): 0.3 µM (≈ 0.11 µg/mL)
CCCc1cc(CCCOc2c(C)cc(-c3noc(C)n3)cc2C)on1 | 0.21 (≈ 0.0746 µg/mL) | MIC80 (Human rhinovirus sp. [1]): 0.26 µM (≈ 0.0924 µg/mL)
Cc1nc(-c2cc(C)c(OCCCc3cc(C[S+](C)[O-])no3)c(C)c2)no1 (centres undefined) | 1 (≈ 0.389 µg/mL) | –
CCc1nc(-c2cc(C)c(OCCCc3cc(COC)no3)c(C)c2)no1 | 0.21 (≈ 0.078 µg/mL) | –
Cc1cc(CCCOc2c(C)cc(-c3nc(C)no3)cc2C)on1 | 0.73 (≈ 0.239 µg/mL) | –
Cc1cc(CCCOc2c(C)cc(-c3noc(C4CC4)n3)cc2C)on1 | 0.54 (≈ 0.191 µg/mL) | –
COCc1cc(CCCOc2c(C)cc(-c3noc(C)n3)cc2C)on1 | 0.22 (≈ 0.0786 µg/mL) | MIC80 (Human rhinovirus sp. [1]): 0.45 µM (≈ 0.161 µg/mL)
CCc1cc(CCCOc2c(C)cc(-c3noc(CC)n3)cc2C)on1 | 0.4 (≈ 0.142 µg/mL) | –
Cc1cc(CCCOc2c(C)cc(-c3nnc(C)o3)cc2C)on1 | 3.7 (≈ 1.21 µg/mL) | –
Cc1cc(CCCOc2c(C)cc(-c3noc(N)n3)cc2C)on1 | – | MIC80 (Human rhinovirus sp. [3]): inactive
COCCc1cc(CCCOc2c(C)cc(-c3noc(C)n3)cc2C)on1 | 0.24 (≈ 0.0891 µg/mL) | –
Cc1cc(CCCOc2c(C)cc(-c3noc(O)n3)cc2C)on1 | – | MIC80 (Human rhinovirus sp. [4]): inactive
Cc1cc(CCCOc2c(C)cc(-c3nnn(C)n3)cc2C)on1 | 0.71 (≈ 0.232 µg/mL) | –
Cc1cc(CCCOc2c(C)cc(-c3ncon3)cc2C)on1 | – | MIC80 (Human rhinovirus sp. [4]): inactive
CCOCc1cc(CCCOc2c(C)cc(-c3noc(C)n3)cc2C)on1 | 0.19 (≈ 0.0706 µg/mL) | –
Cc1nc(-c2cc(C)c(OCCCc3cc(CS(C)(=O)=O)no3)c(C)c2)no1 | 0.77 (≈ 0.312 µg/mL) | –
Cc1nc(-c2cc(C)c(OCCCc3cc(C4CC4)no3)c(C)c2)no1 | 0.2 (≈ 0.0707 µg/mL) | –
CCc1cc(CCCOc2c(C)cc(-c3ncon3)cc2C)on1 | 3.2 (≈ 1.05 µg/mL) | –
CSCc1cc(CCCOc2c(C)cc(-c3noc(C)n3)cc2C)on1 | 0.32 (≈ 0.12 µg/mL) | –
Cc1cc(CCCOc2c(C)cc(-c3noc(C(C)C)n3)cc2C)on1 | 0.93 (≈ 0.331 µg/mL) | –
CCc1cc(CCCOc2c(Cl)cc(-c3noc(C)n3)cc2Cl)on1 | 0.22 (≈ 0.0841 µg/mL) | MIC80 (Human rhinovirus sp. [1]): 0.23 µM (≈ 0.0879 µg/mL)
Cc1cc(CCCCCOc2c(Cl)cc(C3=NCCO3)cc2Cl)on1 [WIN-54954] | 0.9 (≈ 0.345 µg/mL) | –
Cc1cc(CCCOc2c(C)cc(-c3noc(S)n3)cc2C)on1 | – | MIC80 (Human rhinovirus sp. [3]): inactive
CC(=O)Nc1nc(-c2cc(C)c(OCCCc3cc(C)no3)c(C)c2)no1 | – | MIC80 (Human rhinovirus sp. [3]): inactive
Cc1cc(CCCOc2c(C)cc(-c3noc(C(C)O)n3)cc2C)on1 (centres undefined) | – | MIC80 (Human rhinovirus sp. [4]): inactive
Cc1cc(CCCOc2c(C)cc(-c3noc(N(C)C)n3)cc2C)on1 | 0.8 (≈ 0.285 µg/mL) | –
CCc1cc(CCCOc2c(C)cc(-c3noc(C)n3)cc2C)on1 | 0.26 (≈ 0.0888 µg/mL) | –
Cc1nc(-c2cc(C)c(OCCCc3cc(CCO)no3)c(C)c2)no1 | 1.5 (≈ 0.536 µg/mL) | –

The next lines start with results.

MIC80 (Human rhinovirus sp. [2]) [µM] | Structure (SMILES) | further results
0.39 (≈ 0.134 µg/mL) | COc1nc(-c2cc(C)c(OCCCc3cc(C)no3)c(C)c2)no1 | –
0.32 (≈ 0.109 µg/mL) | CCc1nc(-c2cc(C)c(OCCCc3cc(C)no3)c(C)c2)no1 | –
0.43 (≈ 0.154 µg/mL) | COCc1nc(-c2cc(C)c(OCCCc3cc(C)no3)c(C)c2)no1 | –
0.95 (≈ 0.325 µg/mL) | CNc1nc(-c2cc(C)c(OCCCc3cc(C)no3)c(C)c2)no1 | –
0.26 (≈ 0.0851 µg/mL) | Cc1cc(CCCOc2c(C)cc(-c3noc(C)n3)cc2C)on1 | MIC80 (Human rhinovirus sp. [1]): 0.3 µM (≈ 0.0982 µg/mL)
0.23 (≈ 0.0822 µg/mL) | CCOc1nc(-c2cc(C)c(OCCCc3cc(C)no3)c(C)c2)no1 | –
3.6 (≈ 1.24 µg/mL) | Cc1cc(CCCOc2c(C)cc(-c3noc(CO)n3)cc2C)on1 | –
0.73 (≈ 0.251 µg/mL) | Cc1nc(-c2cc(C)c(OCCCc3cc(CO)no3)c(C)c2)no1 | –
0.79 (≈ 0.281 µg/mL) | CCCc1nc(-c2cc(C)c(OCCCc3cc(C)no3)c(C)c2)no1 | –
